HUVEC inhibit – human endothelial cell proliferation inhibition | HUVEC proliferation, CellTiter-Glo luminescence, 72 h; active compounds read low | 1.1% of 86,000 active | AID 648 | viability, % at 10 µM (by protocol);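 active = viability at or below 30%; inactive = viability above 30%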;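 also: 100% = median luminescence of DMSO-only cell control wells on each plate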
Jurkat tox 60K – reduces viability or proliferation of Jurkat cells; Jurkat E6.1 viability, ATP luminescence, 48 h; inhibition, % at 4 µM; 1.2% of 56,000 active; AID 463;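 active = inhibition above the mean inhibition of all tested compounds plus 3 SD, cut at about 28% in these data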
Fibroblast inh – blocks proliferation of human lung fibroblasts; LL 47 human lung fibroblast viability, ATP luminescence; active compounds read low; viability, % at 10 µM; 1.1% of 85,000 active; AID 719;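 active = viability at or below 50% in the single dose screen; inactive = viability above 50%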;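 also: compound exposure lasted 72 h before the ATP readout; 100% = median luminescence of untreated cell-only wells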
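test system = LL 47 human lung fibroblasts | amount = 1,150 fibroblasts seeded per well | medium = 15% FBS in IMEM | times = overnight cell rest, 72 h compound treatment at 37 °C | measured by = CellTiter-Glo luminescence measuring cellular ATP | read-out = viability percentage against median untreated-cell control | benchmarks = cell-only wells, no compound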
H69AR inhibit – growth inhibitors of human H69AR lung tumor cells | 6% of 85,000 active | H69AR lung tumor viability, ATP luminescence, 72 h; active compounds read low | AID 598 | viability, % at 10 µM;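 active = viability at or below 40%; inactive = viability above 40%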;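 also: multidrug resistant small cell line overexpressing MRP-1 efflux transporter; 100% = mean luminescence of untreated control wells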
tolC growth inh – blocks growth of E. coli BW25113 tolC mutant | OD615 | growth inhibition, % at 10 µM (by protocol) | 2.2% of 65,000 active | AID 573;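 active = growth inhibition at or above a cutoff equal to the mean over every tested compound plus 3 SD, cut at about 60% in these data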;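 also: growth measured after 20 h incubation at 37 °C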
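Test system – E. coli BW25113 ΔtolC::kan, tolC deletion mutant strain · Detection – OD at 615 nm · Buffer or medium – LB with kanamycin 50 µg/mL · Times – 20 h compound exposure of bacteria at 37 °C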
E coli WT exp – growth inhibitors of E. coli BW25113 wild type; OD600 absorbance; growth inhibition, % at 100 µM; 0.15% of 98,000 active;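 active = growth inhibition above about 50% at one test dose, limit read from the data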;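 also: growth measured after 20 h incubation at 37 °C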
* hit, by the source's call; nt = not tested or not shown. Hits are enriched below; roughly 6.4% of the tested compounds scored in any of these assays.

SMILES	HUVEC inhibit	Jurkat tox 60K	Fibroblast inh	H69AR inhibit	tolC growth inh	E coli WT exp
O=C(Nc1c(Cl)cc(Cl)cc1C(=O)NCCN1CCOCC1)c1ccc(Cl)cc1Cl	87.2	nt	98.5	64.0	nt	nt
CCOC(=O)C1CCCN(C(=O)Nc2cccc(Cl)c2)C1 (stereo not drawn)	95.0	11.0	100.2	83.1	-1.3	0.0
COc1c(C)cc(Br)cc1C(=O)Nc1cccc(NC(=O)c2ccco2)c1	77.6	-1.1	108.2	nt	74.2*	-19.0
CCn1c(C)cc2c(c1=O)C(c1ccccc1)C(C(=O)OC)=C(N)O2 (stereo not drawn)	nt	nt	nt	nt	nt	-2.0
Cc1cccc(-n2cnc(C(=O)N/N=C/c3ccccc3)c2)n1	76.4	nt	102.5	99.0	nt	6.0
COCc1cc(CN2CCN(C)CC2)c(O)c2ncccc12	90.1	nt	86.7	25.3*	nt	14.0
Cc1csc(NC(=O)c2cc3c(s2)CCCC3)n1	64.7	nt	76.9	64.6	nt	21.0
CCCCOc1ccccc1C1CC(=O)NC2=C1C(=O)CCC2 (stereo not drawn)	52.7	74.2*	47.5*	27.8*	-3.0	4.0
CCCCSC1=C(C#N)C(c2ccccc2C)C(C(=O)OCC)C(=O)N1 (stereo not drawn)	84.9	-6.0	84.4	93.0	71.4*	-7.0
Cc1ccc(C(=O)Nc2nc(COc3ccccc3)cs2)s1	87.0	14.1	97.2	88.5	79.1*	-9.0
N=c1c(-c2nc3ccccc3[nH]2)cc(C(=O)c2cccs2)nn1-c1ccccc1	69.7	nt	85.8	5.4*	nt	nt
Cc1cc(N2CCN(c3cccc(C)c3C)CC2)nc(-c2ccccc2)n1	102.4	nt	93.6	100.4	nt	nt
C(=C\c1ccccc1)/CSc1nnc(-c2cnccn2)n1Cc1ccco1	61.8	5.7	87.2	29.2*	26.8	-20.0
COC(=O)c1sccc1NC(=O)CSc1ccccc1NS(=O)(=O)c1ccc(Br)cc1	nt	nt	nt	nt	nt	-15.0
CSc1cc(-c2ccccc2)n(Cc2c(Cl)cccc2Cl)c(=O)c1C#N	28.9	nt	33.2*	12.1*	nt	-13.0
N=c1ccn(Cc2ccc(Cl)c(Cl)c2)cc1	98.7	29.6*	57.4	50.1	13.2	24.0
COc1ccc2nc(NCc3ccccc3)[nH]c2c1	54.0	20.3	67.2	19.7*	11.3	24.0
O=C(NCc1ccco1)C(c1cccs1)N(C(=O)C1COc2ccccc2O1)c1cccc(O)c1 (stereo not drawn)	85.7	4.4	98.1	82.7	75.9*	-8.0
Cc1ccc(-n2c([O-])nc(-[n+]3ccccc3)c2C=O)cc1	nt	nt	nt	nt	nt	-1.0
COC(=O)c1ccc(C(=O)OC)c(NC(=O)CSc2cccc[n+]2[O-])c1	90.2	nt	97.6	2.2*	nt	50.0*
Cc1ccccc1NCC(=O)N/N=C/C(Br)=C/c1ccccc1	30.3	nt	70.5	10.5*	nt	-13.0
Clc1ccccc1-c1nnc2sc(-c3ccc4c(c3)OCO4)nn12	50.5	1.9	91.9	23.4*	-6.6	24.0
COc1ccccc1OCC(=O)Nc1sc2c(c1C(=O)NCC1CCCO1)CCC2 (stereo not drawn)	nt	nt	nt	nt	nt	-1.0
CCOC(=O)c1[nH]c(C)c(C(=O)Nc2cccc(Cl)c2C)c1C	46.3	64.4*	80.7	15.3*	-1.6	-2.0
COc1ccc2nc(N3CCC(O)CC3)c(C#N)cc2c1	95.2	-2.4	99.4	84.5	11.5	3.0
SMILES	HUVEC inhibit	Jurkat tox 60K	Fibroblast inh	H69AR inhibit	tolC growth inh	E coli WT exp
COc1cccc(NS(=O)(=O)c2c(C)n(C)c(=O)n(C)c2=O)c1	93.1	nt	98.8	86.8	nt	-12.0
O=c1[nH]c(=O)n(Cc2ccccc2)c2nc(-c3ccco3)cc(C(F)(F)F)c12	43.8	2.4	58.3	31.1*	-4.9	-7.0
CS(=O)(=O)N1CCC(C(=O)Nc2ccc(Oc3ccccc3)cc2)CC1	83.7	3.1	94.0	31.9*	5.0	3.0
CCOC(=O)c1cc(-c2nnc(-c3ccc(Oc4ccccc4)cc3)o2)c(C)nc1C	88.8	-3.3	86.0	93.3	33.3	-3.0
COc1ccc(OCCNC(=O)c2ccccc2OCC(=O)N2CCCCC2)cc1	85.8	5.0	92.1	31.0*	11.5	-5.0
Cc1ccc(S(=O)(=O)NC2CCCc3ccccc32)cc1C (stereo not drawn)	99.1	nt	96.0	104.0	nt	-10.0
COc1ccc(N(CC(=O)NC2CCCC2)C(=O)c2ccc(N3CCCCC3)nc2)cc1	95.0	2.9	87.7	74.5	3.0	9.0
COc1ccnc(Oc2ccc(C)cc2C)c1C#N	nt	nt	nt	nt	nt	-4.0
Cc1cccn2c(=O)c3cc(C#N)c(=NC(=O)c4ccncc4)n(Cc4ccco4)c3nc12	86.4	2.7	94.2	61.9	10.5	nt
CC1CCCCN1S(=O)(=O)c1ccc(S(=O)(=O)N2CCN(c3ccc(F)cc3)CC2)cc1 (stereo not drawn)	55.7	-1.8	72.4	19.3*	0.6	4.0
COc1ccc(C2C(C(=O)Nc3ccc4c(c3)OCCO4)c3ccccc3C(=O)N2C)cc1 (stereo not drawn)	104.6	nt	92.6	107.3	nt	1.0
O=S(=O)(Nc1ccc2c(c1)OCCO2)c1ccc2oc3ccccc3c2c1	76.8	-0.4	98.4	99.8	97.5*	-7.0
CCOC(=O)N1CCC(Nc2ncnc3c2cnn3-c2ccccc2)CC1	92.9	0.2	98.8	28.1*	40.5	-3.0
Cc1onc(-c2c(Cl)cccc2Cl)c1C(=O)N1CCCc2ccccc21	67.6	nt	77.4	11.8*	nt	-9.0
COc1ccccc1-n1c(CNc2ccc(F)cc2)nnc1SCC(=O)Nc1cc(C)on1	81.2	nt	97.0	86.5	nt	nt
CCOC(=O)C1=C(C)NC(C)=C(C(=O)OCC)C1c1sccc1C	nt	nt	nt	nt	nt	8.0
Cc1ccc(OCCN2CCN(c3ncnc4sc(C)c(C)c34)CC2)cc1	46.2	nt	97.4	80.5	nt	2.0
CCN(CC)S(=O)(=O)c1ccc(-c2nnc(SCC(=O)N3CCc4ccccc43)o2)cc1	64.9	-1.1	35.4*	4.4*	-14.3	nt
COc1cc(C)nc2nc(SCc3ccccc3)nn12	92.6	nt	104.1	98.3	nt	3.0
CN1CCN(c2cc(-c3ccccc3)nc3cc(-c4ccc(F)cc4)nn23)CC1	nt	nt	nt	nt	nt	-5.0
Cn1cc(C(=O)NC2CCCCCCC2)c(=O)c2cc(S(=O)(=O)N3CCCC3)ccc21	51.6	6.0	49.4*	32.3*	17.4	5.0
COC(=O)CN(c1cccc(F)c1)S(C)(=O)=O	nt	nt	nt	nt	nt	2.0
COc1ccc(C2=Nn3c(nnc3-c3ccccc3OC)SC2)cc1OC	nt	99.2*	nt	nt	12.5	1.0
CC(C)c1nc(SCC(=O)Nc2cccc(C(F)(F)F)c2)c2c(=O)n(C)c(=O)n(C)c2n1	75.8	-2.2	79.7	48.9	-6.7	2.0
Cn1c(-c2ccc(F)cc2)cnc1NCc1cccc(F)c1	79.7	nt	75.5	35.8*	nt	15.0
COc1ccccc1-c1nnc(NC(=O)c2ccc(S(=O)(=O)N(C)C)cc2)o1	75.1	20.1	77.2	102.2	96.0*	0.0
CC1CCN(Cc2c(C#N)c3ccccc3n2C)CC1	92.7	nt	91.2	92.8	15.2	7.0
Cc1cc(NC(=O)c2c(-c3ccccc3Cl)noc2C)no1	nt	10.5	nt	nt	-6.8	-6.0
